Measured values collected from several papers.
Protocols differ between the studies behind these lines.

Structure (SMILES) | target or system | observed | technique | tested at | notes | endpoint | result
COc1cc(C=Cc2cc(-c3ccccc3)nc(O)n2)ccc1O | – | DPPH scavenging | – | 50 µg/mL | – | inhibition | 61.6%
CN(O)N=Nc1ccc(S(=O)(=O)Nc2nccs2)cc1 | – | DPPH scavenging | absorbance | 120 µg/mL | – | inhibition | 16.4%
COc1ccc(-c2ccc(-c3ccc(C(=N)N)nc3)s2)cc1 | 786-0 | cell growth or viability | – | – | – | GI50 | 1.88 µM
Oc1ccc(Br)cc1C=NCCN1CCOCC1 | – | DPPH scavenging | absorbance | 80 µM | – | inhibition | 17.4%
COc1cc(C=CC(=O)CC(c2ccc(N(C)C)cc2)n2ccnc2)ccc1O (stereo not drawn) | – | DPPH scavenging | – | 12.5 µg/mL | – | inhibition | 42.7%
CCN(O)N=Nc1ccc(S(=O)(=O)Nc2onc(C)c2C)cc1 | – | DPPH scavenging | absorbance | 180 µg/mL | – | inhibition | 22.5%
Cn1nnc2c(C(N)=O)ncn2c1=O | MGC-803 | cell growth or viability | – | – | – | EC50 | 356 µM
COc1cc(C=Cc2cc(-c3ccc(N(C)C)cc3)nc(O)n2)ccc1O | – | DPPH scavenging | – | 100 µg/mL | – | inhibition | 71.7%
O=S(=O)(Nc1nccs1)c1ccc(N=NN(O)c2ccccc2)cc1 | – | DPPH scavenging | absorbance | 20 µg/mL | – | inhibition | 24.1%
CNC(=O)c1cc(Oc2ccc(NC(=O)Nc3ccc(Cl)c(C(F)(F)F)c3)cc2)ccn1 | Salmonella | microbial growth | – | – | clinical isolate | MIC | > 100 µM
O=C1O[C@H]([C@@H](O)CO)C(O)=C1O | – | DPPH scavenging | absorbance | 160 µM | – | inhibition | 70.9%
O=C1O[C@H]([C@@H](O)CO)C(O)=C1O | – | DPPH scavenging | – | 12.5 µg/mL | – | inhibition | 38.9%
